Compound activity: PubChem, several laboratories
This is a sample that favours compounds with a hit; in the whole collection about 1.4% have one here.
CASP6 VEID inh: caspase-6 (human) enzyme inhibition; P55212; purified caspase-6, Z-VEID-R110 cleavage fluorescence; inhibition, % at 12.5 µM; actives 0.53% (n = 350,000); AID 686996;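 active = mean inhibition across replicates at least about 35%, with every replicate also reaching that limit, limit read from the data; inconclusive = only one of the two criteria met; inactive = neither criterion met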
Target sequence (P55212 24-179 limits assumed): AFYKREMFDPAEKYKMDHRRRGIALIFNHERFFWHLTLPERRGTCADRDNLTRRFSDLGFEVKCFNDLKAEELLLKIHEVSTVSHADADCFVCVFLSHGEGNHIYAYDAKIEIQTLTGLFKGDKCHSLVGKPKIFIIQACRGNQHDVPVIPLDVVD
Target sequence (P55212 194-293 limits assumed): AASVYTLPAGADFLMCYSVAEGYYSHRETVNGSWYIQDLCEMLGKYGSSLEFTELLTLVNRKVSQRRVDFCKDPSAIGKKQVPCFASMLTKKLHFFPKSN
T cell modulator: T cell immune modulation candidate; 2C CD8+ T cell-vesicle binding, flow cytometry; active compounds read low; response (vesicle binding), % at 7 µM; actives 0.068% (n = 330,000); AID 2052;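 active = response, share of CD8 T cells binding vesicles, and their 90th percentile fluorescence all below set limits, cut at about 80% in these data, passing the limit was not always enough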;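 note: values below 100% mean blocked vesicle binding to the CD8+ T cells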
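Assay system – 2C mouse CD8+ T cells · Also added – QL9-loaded Drosophila micro-vesicles · Timing – Cell–vesicle co-incubation 1.5 h at 37 °C, staining 20 min on ice · Signal – flow cytometry of vesicle-bound cells · Measure – percent CD8+ FL2 mean versus row control · Controls – Peptide-free naked vesicles (low) and QL9 vesicles with 0.7% DMSO vehicle (high)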
Vif inh: blocks HIV Vif function; actives 0.35% (n = 340,000); inhibition, % at 7.49 µM; HEK293T cells, Vif self-association by quenched fluorescence, imaging, 24 h; AID 602346; in the data active = inhibition above about 50%, passing the limit was not always enough; inconclusive = no clear call, values can overlap the other calls; inactive = below about 31%
Myeloid diff 2: compounds promoting myeloid differentiation. ER-HoxA9 myeloid progenitors, lysozyme-GFP differentiation, flow cytometry. calls only at 10 µM. actives 1% (n = 360,000). AID 624256;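 active = normalized GFP-positive differentiation at or above the plate's own cutoff, the solvent-only control mean plus 3 SD; inconclusive = no clear call, values can overlap the other calls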;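 note: cells exposed to compound for four days before flow analysis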
Large screens that a line does not name were inactive; ! = not active in a repeat.

CO[C@H]1CN(C)C(=O)c2cc(NC(=O)C3CC3)ccc2OC[C@@H](C)N(C(C)=O)C[C@@H]1C	none (no result: T cell modulator, Vif inh, Myeloid diff 2)
COC1=C(Br)C(=O)c2ncccc2C1=O	CASP6 VEID inh 97.9 (no result: T cell modulator)
CCOC(=O)c1cnc(SCc2nc(N)nc(Nc3ccc(F)cc3)n2)nc1N	none (no result: CASP6 VEID inh)
Cc1ccc(C)c(N2CCN(S(=O)(=O)c3c(C(=O)N4CCCCC4)c(C)n(C)c3C)CC2)c1	none
COc1ccc(NC(=O)Nc2cccc3c2O[C@H](CN(C)C(=O)Nc2c(C)noc2C)[C@H](C)CN([C@H](C)CO)C3=O)cc1	none (no result: T cell modulator, Vif inh, Myeloid diff 2)
Cc1ccc(N/C(=N/S(=O)(=O)c2cccs2)c2ccccc2)c(C)c1	Myeloid diff 2 active (no result: Vif inh)
COC(=O)C1C(O)C(C)C(O)C(C)(O)/C=C\C=C(/C)C(=O)Nc2c(C)c(OC(C)=O)c3c(c2O)C(=O)C(C)=C2OCOC(=C23)/C(C)=C/C(C)(O)C(O)C(C)C1O (centres undefined)	CASP6 VEID inh 56.9
CCOC(=O)CN1C(=O)C(=O)N(Cc2c(C)cc(C)cc2C)C1=O	Myeloid diff 2 active
C[C@@H]1CN([C@@H](C)CO)C(=O)c2cccc(NC(=O)c3ccncc3)c2O[C@H]1CN(C)C(=O)Nc1ccc(F)cc1	none (no result: T cell modulator, Vif inh, Myeloid diff 2)
Cn1cc(-c2cccc(Cl)c2)cc(C#N)c1=O	none
COc1ccccc1NS(=O)(=O)c1cc(C(=O)NC2CCN(Cc3ccccc3)CC2)ccc1C	CASP6 VEID inh 55 (no result: T cell modulator, Vif inh, Myeloid diff 2)
CC(C)(C)N(Cc1ccccc1)C(=O)COC(=O)c1ccc([N+](=O)[O-])o1	CASP6 VEID inh 45 (no result: Vif inh)
COCC#Cc1cnc2c(c1)C(=O)N([C@@H](C)CO)C[C@@H](C)[C@@H](CN(C)C)O2	none (no result: T cell modulator, Vif inh, Myeloid diff 2)
CN(C)CC(=O)N[C@H]1C=C[C@H](CC(=O)O)O[C@@H]1CO	none (no result: T cell modulator, Vif inh, Myeloid diff 2)
CC1(C)CC(=O)C/C(=N\NC(=O)Cc2ccccc2)C1	none (no result: CASP6 VEID inh)
CCOC(=O)c1c(NC(C)=O)sc2c1CCN(Cc1ccccc1)C2	none (no result: Vif inh)
COc1cccc(S(=O)(=O)Nc2ccc3c(c2)[C@H]2C[C@@H](CC(=O)NC4CCCCC4)O[C@H](CO)[C@H]2O3)c1	CASP6 VEID inh 64 (no result: T cell modulator, Vif inh, Myeloid diff 2)
C[C@@H]1CCCCO[C@H](CN(C)CC2CC2)[C@@H](C)CN([C@H](C)CO)C(=O)c2cc(NC(=O)CCC(F)(F)F)ccc2O1	none (no result: T cell modulator, Vif inh, Myeloid diff 2)
COc1ccc2[nH]c(C)c(CCN(Cc3cccs3)C(=S)Nc3ccc(F)cc3)c2c1	Myeloid diff 2 active (no result: CASP6 VEID inh)
CC1(C)CC(=O)C=C(NCC(=O)O)C1	none
CCOc1ccc(NC(=O)CN(C)C(=O)c2cc(C)nc3ccccc23)cc1OCC	CASP6 VEID inh 37
O=C(Nc1ccc2nc(-c3cccs3)[nH]c2c1)c1cccs1	none (no result: CASP6 VEID inh)
O=C(O)c1c2c(nc3ccc(S(=O)(=O)N4CCC(C(=O)NC5CCCCCC5)CC4)cc13)CCCC2	CASP6 VEID inh 43
CN1[C@@H]2Cn3c(ccc(-c4ccccc4)c3=O)[C@H]1[C@@H](C(=O)NCC1CCCCC1)[C@@H]2CO	none (no result: T cell modulator, Vif inh, Myeloid diff 2)
COc1ccc(N=C2S/C(=C\c3ccc(OCC(=O)O)cc3)C(=O)N2CCc2c[nH]c3ccccc23)cc1	CASP6 VEID inh 83 (no result: T cell modulator)
C=CC1=C(C(=O)O)N2C(=O)C(NC(=O)Cc3ccccc3)C2SC1 (centres undefined)	CASP6 VEID inh 95.6 (no result: Myeloid diff 2)
CCOc1ccc(S(=O)(=O)Nc2cccc(C(=O)N(C)CC(=O)Nc3ccc(OC)cc3)c2)cc1	Vif inh 72.3 (no result: T cell modulator)
CC=Cc1ccc2n(c1=O)C[C@H]1[C@H](CO)[C@@H](C(=O)NCc3ccccn3)N(CCC)[C@@H]21 (mixture of isomers)	none (no result: T cell modulator, Vif inh, Myeloid diff 2)
NNC(=O)c1cccc(COc2ccc(Br)cc2)c1	Myeloid diff 2 active (no result: CASP6 VEID inh)
CN(C)CC(=O)Nc1ccc2c(c1)[C@@H]1C[C@H](CC(=O)N(C)C)O[C@@H](CO)[C@@H]1O2	none (no result: T cell modulator, Vif inh, Myeloid diff 2)
O=C(NCc1ccc(OC(F)(F)F)cc1)c1cccc2c1C(=O)c1ccc(N3CCCCC3)cc1S2(=O)=O	Vif inh 55
COc1cccc(C#Cc2ccc([C@H]3[C@H]4CN(S(=O)(=O)c5ccccc5C)CC(=O)N4[C@H]3CO)cc2)c1	none (no result: T cell modulator, Vif inh, Myeloid diff 2)
COc1ccccc1C#Cc1ccc([C@@H]2[C@@H](CO)N3CCCCN(S(C)(=O)=O)C[C@H]23)cc1	none (no result: T cell modulator, Vif inh, Myeloid diff 2)
O=C(O)CCCNC(=O)/C=C/c1ccco1	CASP6 VEID inh 60.4 (no result: Vif inh)
O=C(c1cccc(F)c1)N1C[C@@H]2[C@H](c3ccccc31)[C@H](CO)N2C(=O)c1ccc(F)cc1	none (no result: T cell modulator, Vif inh, Myeloid diff 2)
CN(C)CC(=O)N1[C@@H](CO)[C@@H](c2ccccc2)C12CN(C(=O)c1ccccc1)C2	none (no result: T cell modulator, Vif inh, Myeloid diff 2)
COc1ccc([C@H]2CC(=O)C=C(c3ccc(OC)cc3OC)C2)cc1	Vif inh 55.4, Myeloid diff 2 inconclusive (no result: CASP6 VEID inh)
O=C(Cc1ccccc1)NN1C(=O)/C(=C/c2ccccc2C(=O)O)SC1=S	CASP6 VEID inh 62
Cn1c(C(=O)N2CCCC2)cc2c(=O)n(C)c3ccccc3c21	none (no result: T cell modulator)
Cc1ccccc1Nc1cc2ccccc2c(=O)[nH]1	none (no result: CASP6 VEID inh)
CN(c1ccccc1)S(=O)(=O)c1ccc(NC(=O)CC(=O)c2ccccc2)cc1	Myeloid diff 2 active (no result: T cell modulator)
O=C1NC(=O)C(=Cc2ccco2)S1	CASP6 VEID inh 49 (no result: T cell modulator)
COC(=O)c1ccccc1NC(=O)Cn1cnc2cc(C)c(C)cc21	Vif inh 71
COCC(=O)Nc1ccc2c(c1)C(=O)N(C)C[C@H](OC)[C@H](C)CN(C(=O)CC1CC1)[C@H](C)CO2	none (no result: T cell modulator, Vif inh, Myeloid diff 2)
Cc1nc2c(-c3ccc(F)cc3)cnn2c2c1CCC2	CASP6 VEID inh 56
CC(C)C#Cc1cnc2c(c1)C(=O)N([C@@H](C)CO)C[C@@H](C)[C@H](CN(C)C(=O)Cc1ccccn1)O2	none (no result: T cell modulator, Vif inh, Myeloid diff 2)
CC(=Cc1ccccc1)C=C1SC(=S)N(CCCC(=O)Nc2ccc(C(=O)O)cc2)C1=O	CASP6 VEID inh 41 (no result: T cell modulator)
CCN=C1S/C(=C/c2ccc(-c3ccc(Cl)cc3C(=O)O)o2)C(=O)N1CC	CASP6 VEID inh 35.9
CN(C)c1ccc(C=c2c3ccccc3n3c2cc(-c2ccc(Cl)cc2)[n+]3C)cc1	Myeloid diff 2 inconclusive (no result: T cell modulator)
CC1=CC(c2ccccc2)=NS(=O)(=O)N1	Myeloid diff 2 inconclusive (no result: T cell modulator)
O=C(c1cc(F)ccc1F)N1CCC(N2CCC(C(=O)N3CCCC3)CC2)CC1	Myeloid diff 2 active
COc1ccccc1S(=O)(=O)N[C@H]1CC[C@@H](CCNC(=O)C2CCCC2)O[C@H]1CO	none (no result: T cell modulator, Vif inh, Myeloid diff 2)
COc1cc2c(cc1OC)C(c1ccc(-c3ccc(Cl)cc3Cl)o1)=NCC2	none (no result: CASP6 VEID inh)
CC(C)(C)[C@H]1COC(=O)CCCC/C=C\C[C@H](CC(=O)N(CCO)Cc2ccccc2)C(=O)N1	none
CC(/C=C1\SC(=S)N(CCC(=O)Nc2cccc(C(=O)O)c2)C1=O)=C\c1ccccc1	CASP6 VEID inh 70
O=C(COC(=O)c1ccc([N+](=O)[O-])o1)Nc1ncc(Cl)cc1Cl	CASP6 VEID inh 61
COc1ccc(Br)cc1C(=O)Nc1ccc(N2CCN(S(C)(=O)=O)CC2)cc1	none (no result: CASP6 VEID inh)
CO[C@@H]1CN(C)C(=O)c2cc(NC(=O)c3cc(C)on3)ccc2OC[C@@H](C)N(S(=O)(=O)c2cccc(F)c2)C[C@H]1C	none (no result: T cell modulator, Vif inh, Myeloid diff 2)
Cc1oc(C)c2c(=O)ccc3c(c12)OC(N)=C(C#N)C3c1ccc(F)cc1 (centres undefined)	Myeloid diff 2 active (no result: CASP6 VEID inh)
COc1ccccc1N1C(N)=NC(N)=NC1(C)C	Myeloid diff 2 active!
O=C(N/N=C/c1cn(-c2ccccc2)nc1-c1cc2ccccc2o1)c1ccncc1	Myeloid diff 2 active (no result: CASP6 VEID inh)
C[C@@H]1CN([C@H](C)CO)C(=O)c2cc(NS(=O)(=O)c3ccccc3)ccc2O[C@@H](C)CCCCO[C@@H]1CN(C)C(=O)c1ccncc1	none (no result: T cell modulator, Vif inh, Myeloid diff 2)
